Bioassay records (PubChem BioAssay)
Rev-erbA mod: modulators of human Rev-erb alpha DNA binding. P20393. AID 1259318. Rev-erbα–FITC-DNA binding, fluorescence polarization, 90 min. 370,000 compounds, 0.79% hits. activity, % at 10 µM;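 active means activity above about 14%, limit read from the data; passing the limit was not always enough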;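 further: 0% = DMSO wells with 35 nM protein and 100% = DMSO wells with 750 nM protein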
Target sequence (P20393 whole entry, looked up): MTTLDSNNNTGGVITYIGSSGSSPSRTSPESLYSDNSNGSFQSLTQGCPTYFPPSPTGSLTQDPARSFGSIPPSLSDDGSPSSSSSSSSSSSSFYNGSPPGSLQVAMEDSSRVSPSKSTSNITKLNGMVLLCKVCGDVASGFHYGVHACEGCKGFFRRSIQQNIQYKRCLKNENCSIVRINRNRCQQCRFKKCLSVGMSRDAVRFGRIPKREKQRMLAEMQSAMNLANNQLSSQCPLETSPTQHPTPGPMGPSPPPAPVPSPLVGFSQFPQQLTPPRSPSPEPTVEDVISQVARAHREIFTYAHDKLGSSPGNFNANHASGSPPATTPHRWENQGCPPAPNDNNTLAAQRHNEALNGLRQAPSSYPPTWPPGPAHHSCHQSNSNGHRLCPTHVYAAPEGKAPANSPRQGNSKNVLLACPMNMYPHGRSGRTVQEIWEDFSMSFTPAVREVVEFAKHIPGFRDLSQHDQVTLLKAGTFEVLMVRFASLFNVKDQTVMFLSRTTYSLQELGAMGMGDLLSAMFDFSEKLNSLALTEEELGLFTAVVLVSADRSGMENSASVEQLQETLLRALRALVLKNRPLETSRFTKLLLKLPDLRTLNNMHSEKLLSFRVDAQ
hiPSC survival: increases survival of single human iPS cells; hiPSC single-cell survival, ATPlite luminescence; 100% = ROCK inhibitor wells, 0% = DMSO; survival enhancement, % at 20 µM; 360,000 compounds, 0.044% hits; AID 602274; in the data active means survival enhancement above about 18%;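 further: cells exposed to compounds for 16 hours before the ATP read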
PG9 Ab binder: PG9 antibody binding by small molecule; 360,000 compounds, 0.43% hits; inhibition, % at 6.7 µM; TR-FRET gp120-PG9 antibody binding; in the data active means inhibition above about 8.5%
T cruzi repl: blocks replication of Trypanosoma cruzi; T. cruzi beta-gal in NIH3T3, luminescence, 90 h; inhibition, % (test concentration not listed); 300,000 compounds, 1.4% hits; AID 1885;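 active means mean inhibition across valid replicates above about 55%, limit read from the data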;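 further: signal also drops with host cell toxicity which is not excluded here; 0% = plate median of DMSO wells and 100% = zero luminescence signal; higher percent means less beta-gal luminescence so fewer parasites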
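Read-out: Parasite load inhibition, % | Test system: Mouse NIH/3T3 fibroblasts infected with β-gal-expressing T. cruzi Tulahuen C4 | Amount: 5,000 cells/well | Medium: DMEM, 2% fetal bovine serum | Signal: GalScreen β-gal luminescence, detergent lysis, 60 min | Timing: 3 h attach, ≥90 h co-culture | Also added: Tulahuen C4 trypomastigotes, 5000/well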
TAG inh: triacylglycerol accumulation inhibition. H9c2 cells, Nile Red lipid (TAG) fluorescence; cells loaded with 200 µM oleic acid. inhibition, % at 12.5 µM. 230,000 compounds, 0.66% hits;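 active means pattern-corrected inhibition of lipid staining of at least 50% with the nuclear-stain viability signal not falling by more than 50%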;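 further: 0% = DMSO wells and 100% = triacsin C control wells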
beta cell repl: induces beta-cell replication in MIN6 cells; AID 2380; proliferation, % at 10 µM; 330,000 compounds, 0.29% hits; MIN6 cells proliferation, ATPlite luminescence, 48 h; cells starved in 0.2% serum; 100% = growth in 10% serum;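 active means compounds whose signal lies at least 3.5 SD above the mean of all wells on their plate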;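 further: 0% = DMSO-treated cells in low-serum medium and 100% = 10% serum control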
PG9 binder conf: PG9 antibody binding, confirmed | TR-FRET PG9 antibody binding, biochemical | 1,500 compounds, 90% hits | shares compounds with PG9 Ab binder | inhibition, % at 6.7 µM; in the data active means inhibition above about 9%
PGV04 counter: counter-screen for PG9 binders: binding control antibody PGV04; shares compounds with PG9 Ab binder; TR-FRET PGV04 antibody-gp120 binding, biochemical; inhibition, % at 6.7 µM; 1,500 compounds, 95% hits; AID 651604; in the data active means inhibition above about 9.5%
PG9 binder DR: PG9 antibody binding, dose response; shares compounds with PG9 Ab binder; TR-FRET PG9 antibody-gp120 binding inhibition; IC50, µM; 95 tested, under 10 active; AID 651848; in the data active means IC50 below about 10 µM
PGV04 binding DR: binds control antibody PGV04 in PG9 counter-screen | shares compounds with PG9 Ab binder | TR-FRET binding to control antibody PGV04 | IC50, µM | 95 compounds, 20% hits | AID 651937
PG126 binding DR: PG126 binding, dose response counter-screen. shares compounds with PG9 Ab binder. TR-FRET binding to antibody PG126, counterscreen. IC50, µM. 95 compounds, 20% hits
Rev-erbA confirm: Rev-erb alpha (human) modulation, hit confirmation. shares compounds with Rev-erbA mod. Rev-erb alpha FITC-DNA binding, fluorescence polarization, 90 min. activation, % at 25 µM. 3,000 compounds, 61% hits. AID 1259319;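 active means activation at or above a set limit, or at least 3 SD above the negative control mean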;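 further: 0% = 35 nM protein with DMSO and 100% = 750 nM protein high control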
RORg counter: affects RORgamma DNA binding in a Rev-erb alpha counter-screen; IC50, µM; shares compounds with Rev-erbA mod; AID 1259320; purified RORgamma protein-FITC-DNA binding, fluorescence polarization; 910 compounds, 8% hits;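 active means Compounds whose fitted half-maximal concentration for disrupting protein-DNA binding is below 10 micromolar; the record names Rev-erb in its text, so the target is in doubt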
* = called active by the depositor; i = inactive; . = no result given. Shown are actives, neighbours in structure and some others; about 2.9% of the full set was active somewhere. Unless noted, no stated cut-off is given here; in the data, active means IC50 below about 9 µM; inactive means the rest.

SMILES | Rev-erbA mod | hiPSC survival | PG9 Ab binder | T cruzi repl | TAG inh | beta cell repl | PG9 binder conf | PGV04 counter | Rev-erbA confirm | others
CSc1nc(-c2ccc(Cl)cc2)nc(N)c1C#N | 29* | -1 | 25* | -24 | 2 | -4 | 49* | 67* | -2
c1ccc2nc(-c3ccc(N4CCOCC4)cc3)ccc2c1 | 90* | -7 | 39* | 11 | . | -5 | 45* | 42* | 64* | PG9 binder DR=>67;PGV04 binding DR=3.7*;PG126 binding DR=4.2*;RORg counter=>40
Cc1cc(-n2c(SCC(=O)NCCC3=CCCCC3)nc3n[nH]c(C)c3c2=N)ccc1Cl | 45* | 0 | 41* | 11 | . | -4 | 46* | 58* | 21*
CCCCC(CC)C(=O)Nc1cc(C(=O)NCc2ccc(C)cc2)ccc1N1CCC2(CC1)CC(c1cccc(Br)c1)=NO2 (stereo unspecified) | 4 | 0 | 2 | . | 41 | -6 | . | . | .
O=C(Cn1c(=O)c2cccn2c2ccccc21)NCCc1ccc(Cl)cc1 | 66* | 0 | 36* | 16 | . | -3 | 40* | 43* | 27*
Cc1ccc2[nH]c(=O)c(COC(=O)c3cccs3)cc2c1 | 33* | 1 | 18* | 5 | . | 0 | 50* | 66* | 21*
N#Cc1cc(O)c(-n2nnc3ccccc32)cc1C#N | -2 | -1 | 3 | -14 | 5 | 0 | . | . | .
COc1ccccc1N1C(=O)C2C(C(=O)c3ccccc3)=NN(c3ccc(Br)cc3)C2C1=O (stereo unspecified) | 66* | 0 | 13* | -14 | -1 | -4 | 17* | 28* | 21*
COc1ccc(C(CCNCc2ccc(OC(C)C)cc2)C(C)C)cc1 (stereo unspecified) | 3 | -1 | -1 | 33 | -3 | -4 | . | . | .
CCC(C)NCCOCCOc1ccc(C)cc1Br (stereo unspecified) | 3 | -2 | -2 | 44 | . | 0 | . | . | .
CCOC(=O)N1CCN(Cc2nc3cc(NC(=O)CC(C)C)ccc3n2C)CC1 | -11 | 0 | 0 | -4 | . | -3 | . | . | .
O=C(CCc1nc2ccccc2c(=O)[nH]1)OCc1cccc(C(F)(F)F)c1 | -5 | -1 | -1 | -15 | . | -2 | . | . | .
O=C(COC(=O)c1cc(Br)ccc1O)Nc1cccnc1Cl | 66* | 0 | 38* | -7 | 18 | 2 | 13* | 31* | 39* | RORg counter=>40
O=C(C1=C[C@@H](C2CCCCC2)C[C@@H](OCc2ccc(CO)cc2)O1)N1CCN(Cc2ccc3c(c2)OCO3)CC1 | 2 | -2 | 0 | 42 | -9 | -9 | . | . | .
N=C1C(c2nc3ccccc3s2)=C(O)CN1NC(=O)c1c[nH]c2ccccc12 | 32* | -4 | 12* | -18 | . | 4 | 22* | 39* | 51* | RORg counter=>40
COc1ccccc1OCCNC(=O)C(c1ccccc1)c1ccccc1 | -3 | 1 | 0 | -5 | -4 | -4 | . | . | .
COc1ccc(NC(=O)CSc2nnc(-c3cccs3)n2-c2ccccc2)cc1 | 25* | 0 | 22* | 3 | 11 | -3 | 33* | 57* | 21*
COc1cccc(OCc2nc3ncc(Br)cc3[nH]2)c1 | 26* | 0 | 51* | -23 | . | -3 | 52* | 64* | 17*
CN(C)CCCNc1nc2cc(-c3cccc(Cl)c3)sc2c(=O)n1C | -7 | -2 | -3 | . | 18 | . | . | . | .
COc1cccc(COc2nc3c(c(=O)n(C)c(=O)n3C)n2C)c1 | -2 | 1 | 2 | -2 | -30 | 2 | . | . | .
Cn1c(SCC(=O)NC2CCCCC2)nnc1-c1ccccc1F | -7 | 0 | -1 | -12 | . | -2 | . | . | .
COc1ccccc1C(=O)Oc1ccc2ccc(=O)oc2c1 | -6 | 0 | 1 | -6 | . | 0 | . | . | .
O=C(NC(O)C(=O)c1ccccc1)c1ccc(F)cc1 (stereo unspecified) | 4 | -1 | -1 | -7 | . | -1 | . | . | .
CC(C)(C)OC(=O)N1CCC(NC(=O)c2nc[nH]c2C(=O)N2CCc3ccccc3C2)CC1 | 1 | -2 | -1 | . | 24 | -3 | . | . | .
COc1cccc(-c2ccc(C#N)c(SCC(=O)NCCc3cccc(Cl)c3)n2)c1 | 34* | -1 | 22* | 32 | . | -2 | 24* | 43* | 23*
SMILES | Rev-erbA mod | hiPSC survival | PG9 Ab binder | T cruzi repl | TAG inh | beta cell repl | PG9 binder conf | PGV04 counter | Rev-erbA confirm | others
CC(=O)NCCNc1nc2c(-c3cccc(C(F)(F)F)c3)nnn2c2ccccc12 | 69* | 0 | 25* | 20 | . | 0 | 15* | 57* | 3
O=C(CCN1CCOCC1)N1c2ccccc2Sc2ccc(Cl)cc21 | -8 | 0 | -1 | -7 | . | -6 | . | . | .
O=C(COC(=O)c1cc2ccccc2oc1=O)Nc1ccc(F)cc1F | 1 | 0 | 15* | -15 | -2 | 0 | 16* | 48* | .
CCOC(=O)c1cnc2cc(-c3ccc(Br)cc3)nn2c1C | 18* | 0 | 9.4* | 11 | 9 | -3 | 6 | 7 | 10
COc1ccc(C(=O)Nn2c(SCC(=O)NC3CCCCC3)nc3ccccc3c2=O)cc1 | -2 | -4 | 0 | -10 | . | -5 | . | . | .
CCCOc1ccccc1C1CC(=O)NC2=C1C(=O)CCC2 (stereo unspecified) | -5 | 1 | -2 | -8 | 32 | -1 | . | . | .
COc1c(/C=N/Nc2nc(N3CCCCC3)nc(N3CCCCC3)n2)cccc1[N+](=O)[O-] | -1 | 1 | 0 | 50 | . | 0 | . | . | .
Cc1cccc2cc(C#N)c(SCC(=O)N3CCC(C)CC3)nc12 | 53* | 5 | 8.8* | 14 | -15 | 0 | 12* | 16* | 65* | RORg counter=i
CCOc1ccc(-n2c(=O)c3sccc3n(CC(=O)Nc3cccc(OC)c3)c2=O)cc1 | 31* | 0 | 24* | -5 | 2 | 3 | 26* | 43* | 27*
CCC(=O)Nc1nonc1-c1nc2ccccc2n1Cc1ccccc1 | 1 | 0 | 1 | 2 | -30 | 1 | . | . | .
